Source: ChEMBL document CHEMBL2407079, “Potent DGAT1 Inhibitors in the Benzimidazole Class with a Pyridyl-oxy-cyclohexanecarboxylic Acid Moiety” (ACS Med Chem Lett, 2013)

Tests used:
[1] = biological target: T1, Diacylglycerol O-acyltransferase 1 (Mus musculus, UniProt Q9Z2A7); experiment: Inhibition of mouse DGAT1
T1 sequence (Q9Z2A7 whole entry): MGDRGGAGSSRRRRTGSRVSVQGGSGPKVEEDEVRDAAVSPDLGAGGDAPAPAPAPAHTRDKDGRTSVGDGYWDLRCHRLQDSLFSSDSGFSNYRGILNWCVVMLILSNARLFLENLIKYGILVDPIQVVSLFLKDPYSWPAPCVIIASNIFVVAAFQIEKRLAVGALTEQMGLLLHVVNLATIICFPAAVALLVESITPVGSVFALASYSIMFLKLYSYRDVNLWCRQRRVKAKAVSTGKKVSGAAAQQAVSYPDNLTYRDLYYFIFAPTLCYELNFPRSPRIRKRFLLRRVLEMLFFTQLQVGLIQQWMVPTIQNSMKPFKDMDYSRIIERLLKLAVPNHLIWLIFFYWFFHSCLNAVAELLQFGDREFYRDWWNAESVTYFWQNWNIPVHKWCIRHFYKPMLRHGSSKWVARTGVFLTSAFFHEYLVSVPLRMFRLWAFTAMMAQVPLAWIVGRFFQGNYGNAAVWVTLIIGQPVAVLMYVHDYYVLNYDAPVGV

[2] = biological target: T2, Diacylglycerol O-acyltransferase 1 (Homo sapiens, UniProt O75907); experiment: Inhibition of human DGAT1
T2 sequence (O75907 whole entry): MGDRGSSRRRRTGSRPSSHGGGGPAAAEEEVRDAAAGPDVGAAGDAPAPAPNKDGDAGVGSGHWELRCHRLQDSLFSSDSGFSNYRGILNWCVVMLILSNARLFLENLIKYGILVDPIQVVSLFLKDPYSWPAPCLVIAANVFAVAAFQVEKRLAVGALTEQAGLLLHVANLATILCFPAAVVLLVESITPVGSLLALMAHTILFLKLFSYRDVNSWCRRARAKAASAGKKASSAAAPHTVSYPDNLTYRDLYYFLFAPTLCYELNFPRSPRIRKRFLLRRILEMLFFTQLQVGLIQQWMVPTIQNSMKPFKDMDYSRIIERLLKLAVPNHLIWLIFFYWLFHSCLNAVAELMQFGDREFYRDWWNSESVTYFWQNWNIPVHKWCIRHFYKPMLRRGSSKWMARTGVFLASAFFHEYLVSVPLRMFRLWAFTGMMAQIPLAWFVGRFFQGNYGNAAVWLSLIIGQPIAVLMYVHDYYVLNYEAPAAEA

[3] = Biodistribution in mouse jejunum at 3 mg/kg, po at 5 hrs; type: ADME, organism-based; design: dose 3 mg/kg, route oral; conditions: read-out: Drug uptake
Outline: (§1)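 Mice, single oral dose of 3 mg/kg. Drug concentration (μM) determined in blood and in duodenum, jejunum and ileum segments at 2, 5 and 25 h.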

[4] = Biodistribution in mouse blood at 3 mg/kg, po at 25 hrs; type: ADME, organism-based; design: dose 3 mg/kg, route oral; conditions: whole blood, read-out: Drug uptake; outline: as §1
[5] = Biodistribution in mouse ileum at 3 mg/kg, po at 25 hrs; type: ADME, organism-based; design: dose 3 mg/kg, route oral; conditions: read-out: Drug uptake; outline: as §1
[6] = Ratio of drug uptake in duodenum to blood of mouse at 3 mg/kg, po at 2 to 25 hrs; type: ADME, organism-based; design: dose 3 mg/kg, route oral
Outline: (§2)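 Mice dosed orally at 3 mg/kg within a repeat lipid tolerance test. Drug levels (μM) measured in blood and in intestinal segments (duodenum, jejunum, ileum) at 2, 5 and 25 h after dosing. Tissue-to-blood ratio taken from the segment and blood concentrations at each time point.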

[7] = Biodistribution in mouse duodenum at 3 mg/kg, po at 25 hrs; type: ADME, organism-based; design: dose 3 mg/kg, route oral; conditions: read-out: Drug uptake; outline: as §1
[8] = test system: Mus musculus; experiment: Reduction in triglyceride excursion in mouse at 3 mg/kg, po by lipid tolerance test; type: functional; design: scale not given: the % may be the effect or the level left
[9] = Biodistribution in mouse duodenum at 3 mg/kg, po at 2 hrs; type: ADME, organism-based; design: dose 3 mg/kg, route oral; conditions: read-out: Drug uptake; outline: as §1
[10] = Biodistribution in mouse ileum at 3 mg/kg, po at 2 hrs; type: ADME, organism-based; design: dose 3 mg/kg, route oral; conditions: read-out: Drug uptake; outline: as §1
[11] = Biodistribution in mouse blood at 3 mg/kg, po at 2 hrs; type: ADME, organism-based; design: dose 3 mg/kg, route oral; conditions: whole blood, read-out: Drug uptake; outline: as §1
[12] = Biodistribution in mouse duodenum at 3 mg/kg, po at 5 hrs; type: ADME, organism-based; design: dose 3 mg/kg, route oral; conditions: read-out: Drug uptake; outline: as §1
[13] = Biodistribution in mouse ileum at 3 mg/kg, po at 5 hrs; type: ADME, organism-based; design: dose 3 mg/kg, route oral; conditions: read-out: Drug uptake; outline: as §1
[14] = Biodistribution in mouse blood at 3 mg/kg, po at 5 hrs; type: ADME, organism-based; design: dose 3 mg/kg, route oral; conditions: whole blood, read-out: Drug uptake; outline: as §1
[15] = Biodistribution in mouse jejunum at 3 mg/kg, po at 2 hrs; type: ADME, organism-based; design: dose 3 mg/kg, route oral; conditions: read-out: Drug uptake; outline: as §1
[16] = Ratio of drug uptake in jejunum to blood of mouse at 3 mg/kg, po at 2 to 25 hrs; type: ADME, organism-based; design: dose 3 mg/kg, route oral; outline: as §2
[17] = Biodistribution in mouse jejunum at 3 mg/kg, po at 25 hrs; type: ADME, organism-based; design: dose 3 mg/kg, route oral; conditions: read-out: Drug uptake; outline: as §1
[18] = Ratio of drug uptake in ileum to blood of mouse at 3 mg/kg, po at 2 to 25 hrs; type: ADME, organism-based; design: dose 3 mg/kg, route oral; outline: as §2

Row | IC50 [1] [nM] | IC50 [2] [nM] | concentration at 5 h [3] [nM] | concentration at 25 h [4] [nM] | concentration at 25 h [5] [nM] | Kp [6] | concentration at 25 h [7] [nM] | concentration at 2 h [9] [nM] | concentration at 2 h [10] [nM] | concentration at 2 h [11] [nM] | concentration at 5 h [12] [nM] | concentration at 5 h [13] [nM] | concentration at 5 h [14] [nM] | concentration at 2 h [15] [nM] | Kp [16] | concentration at 25 h [17] [nM] | Kp [18] | SMILES | Activity [8] [%]
1 | 96 | 6 | – | – | – | – | – | – | – | – | – | – | – | – | – | – | – | N#Cc1ccc2nc(-c3ccc(-c4ccc(O[C@H]5CC[C@H](C(=O)O)CC5)nc4)nc3)[nH]c2c1 | –
2 | 727 | 137 | – | – | – | – | – | – | – | – | – | – | – | – | – | – | – | CS(=O)(=O)c1ccc2nc(-c3ccc(-c4ccc(O[C@H]5CC[C@H](C(=O)O)CC5)nc4)nc3)[nH]c2c1 | –
3 | 8.1 | 4 | 6010 | 10 | 620 | > 30 | 1760 | 8320 | 3890 | 114 | 8760 | 1720 | 51 | 5510 | > 30 | 3060 | > 30 | O=C(O)[C@H]1CC[C@@H](Oc2ccc(-c3ccc(-c4nc5ccccc5[nH]4)cn3)cn2)CC1 | 95
